# Results: article PMC6263940 (Nature chemical biology, 2018)
# Assays:
# [1] = system: serine hydrolases in THP-1 cells; experiment: ABPP-SILAC; format: cell-based, human; settings: 1 μM, 4 h, THP-1 cells
# [2] = molecular target: T1, serine hydrolases in THP-1 cells (Homo sapiens, UniProt P08910); experiment: ABPP-SILAC; format: cell-based
# T1 sequence (P08910 1-425): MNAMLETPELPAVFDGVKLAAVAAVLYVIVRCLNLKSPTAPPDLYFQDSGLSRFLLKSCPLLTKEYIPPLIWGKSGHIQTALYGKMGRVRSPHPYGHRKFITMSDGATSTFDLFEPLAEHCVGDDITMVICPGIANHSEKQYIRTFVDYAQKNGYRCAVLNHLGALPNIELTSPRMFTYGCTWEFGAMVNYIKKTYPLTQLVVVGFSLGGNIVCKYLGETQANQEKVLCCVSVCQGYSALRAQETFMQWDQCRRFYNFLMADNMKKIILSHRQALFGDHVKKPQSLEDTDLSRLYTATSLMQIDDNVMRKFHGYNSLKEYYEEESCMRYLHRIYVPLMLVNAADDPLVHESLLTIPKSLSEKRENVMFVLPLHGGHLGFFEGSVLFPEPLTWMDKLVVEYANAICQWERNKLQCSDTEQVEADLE
# ABHD12 [3] = molecular target: T2, ABHD12 (Homo sapiens, UniProt Q8N2K0); experiment: ABPP-SILAC; format: cell-based; settings: 1 μM, 4 h, THP-1 cells
# T2 sequence (Q8N2K0 1-398): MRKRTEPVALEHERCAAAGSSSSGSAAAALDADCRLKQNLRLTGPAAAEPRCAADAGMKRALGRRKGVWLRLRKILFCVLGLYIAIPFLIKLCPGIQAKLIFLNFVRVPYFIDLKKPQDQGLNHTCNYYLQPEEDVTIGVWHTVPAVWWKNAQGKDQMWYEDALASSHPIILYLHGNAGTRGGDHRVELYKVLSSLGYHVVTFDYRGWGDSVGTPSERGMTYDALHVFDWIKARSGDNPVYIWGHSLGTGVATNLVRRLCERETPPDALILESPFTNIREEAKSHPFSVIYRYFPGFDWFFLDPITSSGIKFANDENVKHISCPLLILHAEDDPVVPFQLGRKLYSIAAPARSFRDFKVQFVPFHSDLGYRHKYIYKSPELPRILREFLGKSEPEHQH
# Outline: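 Heavy- or light-labelled THP-1 cells (30 million) differentiated with PMA (150 ng/mL final) for 24 h, washed, then kept a further 24 h in fresh SILAC medium. Light cells treated with test compound and heavy cells with DMSO, 4 h at 37 °C. Sonicated whole-cell proteomes (2 mg/mL) labelled separately with FP-biotin 1 μM, 30 min, room temperature, then combined for quantitative MS.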
# LCMV clone 13 = settings: mouse, in vivo
# PLA2G6 = molecular target: T3, PLA2G6 (Mus musculus, UniProt P97819); experiment: Quantitative MS-ABPP of brain membrane proteome from treated mice: PLA2G6; format: in vivo; settings: 30 mg/kg, i.p., 4 h
# T3 sequence (P97819 1-807): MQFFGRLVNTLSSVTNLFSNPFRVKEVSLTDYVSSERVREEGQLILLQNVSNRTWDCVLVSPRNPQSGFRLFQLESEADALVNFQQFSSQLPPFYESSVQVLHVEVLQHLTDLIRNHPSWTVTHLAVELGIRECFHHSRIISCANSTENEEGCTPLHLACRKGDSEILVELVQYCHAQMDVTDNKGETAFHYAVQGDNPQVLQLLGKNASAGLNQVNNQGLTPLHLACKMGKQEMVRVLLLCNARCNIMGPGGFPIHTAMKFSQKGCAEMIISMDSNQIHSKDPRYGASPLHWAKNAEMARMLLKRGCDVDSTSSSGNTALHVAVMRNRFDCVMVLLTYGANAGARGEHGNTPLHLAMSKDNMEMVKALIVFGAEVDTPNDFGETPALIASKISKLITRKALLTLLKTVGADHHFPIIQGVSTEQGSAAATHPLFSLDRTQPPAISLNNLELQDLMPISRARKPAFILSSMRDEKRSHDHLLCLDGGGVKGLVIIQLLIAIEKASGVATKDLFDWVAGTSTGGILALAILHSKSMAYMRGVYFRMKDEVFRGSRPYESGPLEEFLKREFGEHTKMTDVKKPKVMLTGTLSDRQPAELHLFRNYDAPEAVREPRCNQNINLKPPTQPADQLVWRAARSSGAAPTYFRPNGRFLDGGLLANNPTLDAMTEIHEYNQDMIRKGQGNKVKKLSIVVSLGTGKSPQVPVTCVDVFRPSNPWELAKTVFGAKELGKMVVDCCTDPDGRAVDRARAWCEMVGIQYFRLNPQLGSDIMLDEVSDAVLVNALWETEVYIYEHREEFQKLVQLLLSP
# Outline: (§1)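 Mice dosed i.p. with test compound (30 mg/kg) or vehicle and killed after 4 h (isoflurane, then cervical dislocation). Brain membrane serine hydrolase activities quantified by MS-based ABPP. Each protein's value is the mean of median peptide ratios (treated vs vehicle) ± SEM, from n = 4 or 3 independent samples per compound.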
# mice = experiment: Two-week daily dosing, overt signs of toxicity; format: in vivo, mouse; settings: adult mice, 30 mg/kg daily, p.o., two weeks
# THP-1 cells = experiment: Targeted LC-MS of; format: cell-based, human; settings: 4 h
# Outline: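 THP-1 cells (6 million in 10 mL) incubated with test compound or DMSO for 4 h at 37 °C, 5% CO₂. Cells washed twice with ice-cold DPBS and stored at −80 °C, then analysed by targeted LC-MS metabolomics for lyso-PS and PS species.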
# serine hydrolases = experiment: ABPP of brain serine hydrolase activities from treated mice; format: in vivo, mouse; settings: gel- and MS-based ABPP, more than 65 other serine hydrolases quantified
# Outline: as §1
# ABHD12 [4] = molecular target: T2, ABHD12; experiment: In situ treatment of THP-1 cells, competitive gel-based ABPP with JJH350 probe; format: cell-based; settings: 1 μM, 4 h in situ
# Outline: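 Whole THP-1 cells exposed to test compound or DMSO for 4 h at 37 °C, 5% CO₂, then washed twice with ice-cold DPBS. Proteome (1 mg/mL) labelled with JJH350 (2 μM final, 45 min, 37 °C), clicked by CuAAC and resolved on gel. ABHD12 band intensity is expressed relative to the control-treated sample, set to 100%.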
# ABHD12 [5] = molecular target: T2, ABHD12; format: cell-based
# Outline: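 THP-1 cells (6 million in 10 mL) given test compound (1–1000 nM) or DMSO for 4 h at 37 °C, 5% CO₂, then washed twice in ice-cold DPBS. Membrane proteome incubated with 17:1 lyso-PS (100 μM final), 20 min, 37 °C. Readout is the LC-MS 17:1 FFA/15:0 FFA ratio minus the JJH350 (10 μM)-treated membrane background. IC50 fitted as log(inhibitor) vs normalized response.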
smiles,measurement,setting,value
"FC(F)(F)Oc1ccc(Oc2ccnc(N3CCC(NC(=S)Nc4cccnc4)CC3)c2Cl)c(Cl)c1 [DO264, N-3-pyridyl-N’-(1-[3-chloro-4-{2-chloro-4-(trifluoromethoxy)phenoxy}pyridine-2-yl]piperidin-4-yl)thiourea]",effect on activity of other serine hydrolases,[1],without affecting the activity of other serine hydrolases
same,inhibition of human ABHD2 in situ,[2],did not inhibit
same,ABHD12 activity blocked,ABHD12 [3],> 95%
same,"pathological response to Cl13 infection, in comparison to (S)-DO271",LCMV clone 13,heightened pathology
same,pro-inflammatory chemokines in BALF compared to control group,LCMV clone 13,increases
same,total protein in bronchoalveolar lavage fluid (BALF) compared to control group,LCMV clone 13,increases
same,fraction of treated ABHD12(−/−) mice that died prior to sacrifice at day 10,"LCMV clone 13; ip, 30 mg/kg",30-40%
same,reduction in PLA2G6 activity in treated mice,PLA2G6,40-50%
same,"overt signs of toxicity, such as weight loss or behavioral distress",mice,neither compound produced overt signs of toxicity
same,20:4 PS lipids of THP-1 cells,THP-1 cells; 0.001-1 μM,concentration-dependent increase
same,lyso-PS content of THP-1 cells,"THP-1 cells; DO264 0.001-1 μM, (S)-DO271 1 μM",substantial elevations
same,selectivity for ABHD12 in vivo,serine hydrolases,excellent selectivity
same,ABHD12 activity in THP-1 cells by competitive gel-based ABPP (in words),ABHD12 [4],complete blockade
same,IC50,ABHD12 [5],26 nM
